Compound activity (PubChem)
This is a sample that favours compounds with a hit; in the whole collection about 2.5% have one here.
SENP6 block – blocks the human protease SENP6. Recombinant SENP6 catalytic domain, aminoluciferin luminescence. AID 2599. Q9GZR1. actives 1.8% (n = 330,000). inhibition, % at 10 µM;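 active = inhibition above about 50% at the single tested dose, limit read from the data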;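 note: plate controls were DMSO wells with enzyme for no effect and DMSO wells lacking enzyme for full effect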
SENP1 FRET inh – SENP1 (human) catalytic domain inhibition | Q9P0U3 | inhibition, % at 10 µM | recombinant SENP1 catalytic domain, CyPet-SUMO1-YPet FRET cleavage | actives 0.21% (n = 360,000) | AID 624204;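 active = inhibition at least 30% at 10 µM, raw YFP signal under a set limit, fluorescence ratio 0.5 to 1.5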;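 note: 0% = enzyme with DMSO and 100% = no enzyme wells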
Target sequence (Q9P0U3 419-644 limits assumed): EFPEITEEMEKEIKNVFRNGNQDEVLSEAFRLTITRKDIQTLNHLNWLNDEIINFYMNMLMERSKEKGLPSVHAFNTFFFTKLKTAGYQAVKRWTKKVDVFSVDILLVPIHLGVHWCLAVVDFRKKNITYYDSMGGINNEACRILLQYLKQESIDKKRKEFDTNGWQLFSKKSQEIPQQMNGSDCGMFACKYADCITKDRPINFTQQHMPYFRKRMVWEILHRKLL
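Assay system: hSENP1 catalytic domain, recombinant. Amount: SENP1 enzyme, 20 pM final. Schedule: 50 min reaction, RT, dark. Technique: FRET, CFP and YFP emission. Control set: no-enzyme wells low, DMSO-plus-enzyme wells high control.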
SENP8 block-1 – inhibitors of human SENP8 protease | AID 602440 | recombinant SENP8, Nedd8 substrate fluorescence | inhibition, % at 20 µM | actives 0.64% (n = 360,000); in the data active = inhibition mostly above about 40%, no sharp cut-off; inactive = mostly below about 27%
SENP8 block-2 – blocks the human protease SENP8. Q96LD8. purified SENP8, Z-RLRGG-aminoluciferin cleavage, luminescence. inhibition, % at 10 µM. actives 1.2% (n = 330,000); in the data active = inhibition above about 50%
SENP7 block – inhibitors of human SENP7 protease; recombinant SENP7, Z-RLRGG-aminoluciferin luminescence, 40 min; inhibition, % at 5 µM; actives 1.5% (n = 330,000);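 active = inhibition above about 50% at the single test dose, limit read from the data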;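 note: plate controls were DMSO with enzyme for no effect and no enzyme buffer wells for full effect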
Target sequence (Q9BQF6 706-1050 limits assumed): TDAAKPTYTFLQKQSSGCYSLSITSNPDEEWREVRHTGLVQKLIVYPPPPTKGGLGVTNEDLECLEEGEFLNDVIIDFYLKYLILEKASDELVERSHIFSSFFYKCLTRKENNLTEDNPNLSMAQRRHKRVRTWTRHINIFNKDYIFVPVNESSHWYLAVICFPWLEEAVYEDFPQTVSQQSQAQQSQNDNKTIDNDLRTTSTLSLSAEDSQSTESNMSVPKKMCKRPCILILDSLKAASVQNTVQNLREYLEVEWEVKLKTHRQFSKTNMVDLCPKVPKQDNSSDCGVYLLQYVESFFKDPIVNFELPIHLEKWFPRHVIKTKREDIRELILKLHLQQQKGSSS
SENP8 confirm – confirmation of human SENP8 protease inhibitors | AID 488912 | inhibition, % at 12.5 µM | shares compounds with SENP7 block | actives 40% (n = 6,200) | Recombinant SENP8, Z-RLRGG-aminoluciferin luminescence, 60 min;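 active = mean inhibition across replicates above about 50%, limit read from the data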
SENP6 conf – confirmation of human SENP6 protease inhibitors. inhibition, % at 12.5 µM. actives 58% (n = 6,200). recombinant SENP6, Z-RLRGG-aminoluciferin luminescence. AID 488915. shares compounds with SENP7 block
SENP7 conf – confirmation of human SENP7 protease inhibitors. shares compounds with SENP7 block. recombinant SENP7, Z-RLRGG-aminoluciferin luminescence, 40 min. inhibition, % at 12.5 µM. actives 69% (n = 6,200). AID 488917
Casp3 SENP sel – selectivity test for SENP inhibitors: human caspase-3 inhibition | shares compounds with SENP7 block | purified caspase-3, Z-DEVD-aminoluciferin luminescence, 60 min | inhibition, % at 12.5 µM | actives 60% (n = 6,200);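 active = mean inhibition above about 50%, limit read from the data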;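 note: plate controls were enzyme with DMSO for no effect and wells without caspase-3 for full effect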
SENP luc ctr – counter-screen for SENP inhibitors: luminescence interference | Pre-incubated SENP8/Z-RLRGG-aminoluciferin, luciferase luminescence interference | AID 488919 | actives 39% (n = 6,200) | inhibition, % at 12.5 µM | shares compounds with SENP7 block;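 active = mean inhibition above about 50% when retested at one dose, limit read from the data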;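 note: plate controls were DMSO wells with completed reaction for no effect and substrate without enzyme for full effect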
An asterisk follows results filed as active; · = not tested or not shown.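 Rule for the calls, unless noted: active = mean inhibition above about 50% in the one-dose retest (limit read from the data); inactive = the rest.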

SMILES | SENP6 block | SENP1 FRET inh | SENP8 block-1 | SENP8 block-2 | SENP7 block | SENP8 confirm | SENP6 conf | SENP7 conf | Casp3 SENP sel | SENP luc ctr
NS(=O)(=O)c1cccc(NC(=O)COC(=O)Cc2n[nH]c(=O)c3ccccc23)c1 | 6 | 1 | 6 | -7 | -3 | · | · | · | · | ·
Cc1cccc(C)c1NC(=O)CNC(=O)c1ccc2ccccc2n1 | -10 | -3 | 5 | 6 | -3 | · | · | · | · | ·
COc1ccc(CN2CCCCC2C(=O)Nc2ccc(OC)c(OC)c2)cc1OC (centres undefined) | 4 | 0 | 10 | -8 | 1 | · | · | · | · | ·
Cc1csc(NC(=O)c2ccc3ccccc3n2)n1 | 83* | -3 | 2 | 75* | 80* | 4 | 82* | 95* | 49 | 15
CCNC(=O)NC(=O)COC(=O)c1ccccc1SCC(=O)NC(=O)NCC | 95* | -133 | -472 | 93* | 93* | 96* | 96* | 102* | 98* | 85*
CC(C)Cc1cc(C(=O)Nc2cccc(O)c2)no1 | 93* | 0 | 2 | 86* | 92* | 91* | 91* | 99* | 92* | 75*
CC(C)(C)OC(=O)N1CCC(C(=O)Nc2cccc(C(=O)NCc3ccccc3)c2)CC1 | · | 2 | -6 | · | · | · | · | · | · | ·
CC(NC(=O)C1CCN(C(=O)c2ccc(F)cc2)CC1)c1ccc(-n2ccnc2)cc1 (centres undefined) | -9 | 3 | 17 | -11 | 3 | · | · | · | · | ·
S=C(Nc1cccc(Cl)c1)Nc1cccc2cnccc12 | · | -26 | -204 | · | · | · | · | · | · | ·
COc1ccc(-c2nc(C#N)c(N3CCCCC3)o2)cc1 | -9 | 3 | -304 | -7 | 0 | · | · | · | · | ·
O=C(Nc1cccc(F)c1)c1ccc(-c2ccccc2Cl)o1 | 54* | 0 | -6 | 42 | 34 | 47 | 50 | 70* | 25 | 21
CCc1ccc(Nc2nnc(SCC(=O)Nc3ccc(C(=O)O)cc3)s2)cc1 | 6 | 4 | 21 | 52* | 53* | -12 | 51* | 46 | 60* | 8
N/C(=N\OC(=O)c1ccccc1)c1ccccn1 | 96* | 2 | 4 | 92* | 98* | 97* | 98* | 102* | 98* | 95*
Cc1ccc(OCc2nc(-c3ccccc3)no2)c(C)c1 | 55* | -1 | 14 | 25 | 45 | 33 | 36 | 56* | 17 | 26
Cc1cnc(C(=O)N2CCCC(C(=O)c3ccc(C(C)(C)C)cc3)C2)cn1 (centres undefined) | -13 | -2 | 3 | -1 | -3 | · | · | · | · | ·
c1cc2c(cc1C1=NNC(=NC3CC3)SC1)OCCO2 | 97* | 2 | 7 | 96* | 97* | 98* | 99* | 102* | 98* | 96*
CCN1CCN(c2ccc(S(=O)(=O)N3CCCCC3)cc2NC(=O)c2cc3ccccc3o2)CC1 | -14 | -6 | -53 | -4 | 3 | · | · | · | · | ·
CCCCN1C(=O)/C(=C/C=C2\Oc3ccccc3N2CC)SC1=S | · | -19 | 32 | · | · | · | · | · | · | ·
C(=N\N=C\c1cccs1)/c1cccs1 | 57* | 2 | 21 | 40 | 52* | 28 | 61* | 87* | 62* | 38
O=C(O/N=C/c1ccc(Br)cc1)c1ccc(F)cc1 | 41 | 0 | -6 | 26 | 76* | -2 | -10 | 21 | 29 | 0
O=C(NC(=S)Nc1ccc(S(=O)(=O)Nc2nccs2)cc1)c1ccccc1 | 64* | -1 | 14 | 32 | -2 | 60* | 59* | 80* | 61* | 61*
COc1ccc(CC(=O)Nc2cc(S(=O)(=O)Nc3ccc(OC)cc3)ccc2OC)cc1 | -13 | 0 | 0 | -18 | -31 | · | · | · | · | ·
Clc1ccc(-c2csc(-c3ccno3)n2)cc1 | 44 | 2 | -23 | 20 | 58* | -5 | 10 | 36 | 35 | 9
O=C(OCC(=O)N1CCC(Cc2ccccc2)CC1)c1cc(Br)ccc1O | 0 | -4 | -52 | 7 | -5 | · | · | · | · | ·
N#Cc1cc2ccc(N3CCOCC3)cc2cc1C#N | 91* | -29 | -280 | 88* | -7 | 15 | 22 | 3 | 4 | -2
SMILES | SENP6 block | SENP1 FRET inh | SENP8 block-1 | SENP8 block-2 | SENP7 block | SENP8 confirm | SENP6 conf | SENP7 conf | Casp3 SENP sel | SENP luc ctr
CCOc1ccc(/C=C\C(C)=N\O)cc1 | 91* | 1 | 9 | 84* | -3 | 90* | 90* | 100* | 93* | 90*
CCCCSc1nnc(CSc2nc3nc(C)cc(C)n3n2)o1 | -37 | 3 | 10 | -4 | 78* | 7 | 8 | -6 | -1 | 0
O=C(Nc1ccn(Cc2ccccc2F)n1)c1ccc(COc2cccc(Br)c2)cc1 | 97* | 0 | 13 | 88* | 14 | -24 | 90* | 103* | 56* | 97*
CCc1nc2c(OCC3CCCCC3)cccn2c1N(C)C(=O)c1ccc(C)cc1 | · | -1 | 8 | · | · | · | · | · | · | ·
CC(C(=O)O/N=C(\N)c1ccccn1)c1ccc([N+](=O)[O-])cc1 (centres undefined) | 10 | 1 | 8 | 4 | 4 | · | · | · | · | ·
COC(=O)N(C)c1nc2ccccc2s1 | -13 | 1 | 27 | -4 | 4 | · | · | · | · | ·
CC(C)(C)c1cc[n+](C2=C([O-])c3ccccc3C(=O)/C2=N\S(=O)(=O)c2ccccc2)cc1 | 66* | 3 | 48* | 42 | 15 | 41 | 72* | 43 | 7 | 1
Cc1cccc(NC(=O)c2ccc3ccccc3n2)c1C | 88* | 1 | 20 | 65* | 77* | 13 | 84* | 97* | 72* | 58*
COc1ccc(OC)c(N/C=C/C(=O)c2ccccc2)c1 | 93* | -28 | 12 | 95* | 101* | 100* | 101* | 104* | 99* | 95*
CC(O)(c1ccc(F)c(F)c1)c1nc(-c2ccoc2)cs1 (centres undefined) | · | -9 | -4 | · | · | · | · | · | · | ·
FC(F)Oc1ccc(NC(=S)NCc2ccccc2)cc1 | -11 | 3 | 5 | -9 | 0 | · | · | · | · | ·
COc1ccc(/C=C2\SC(=S)N(CCC(=O)Nc3cccc(C(=O)O)c3)C2=O)cc1 | 62* | -23 | 25 | 53* | 6 | 35 | 33 | 21 | 21 | 15
O=C(Nc1ccc(Br)cn1)c1ccc(Br)s1 | 50* | 0 | 11 | 39 | 48 | 10 | 16 | 77* | 40 | 27
